This is an account of results in ChEMBL document CHEMBL2413010, “Design and synthesis of 2-phenyl-1,4-dioxa-spiro[4.5]deca-6,9-dien-8-ones as potential anticancer agents starting from cytotoxic spiromamakone A” (Eur J Med Chem, 2013).

For one test, the system named is HeLa. The test can be described thus: Ratio of spiromamakone A IC50 to compound IC50 for human HeLa cells assessed as cell survival after 48 hrs by WST-8 method. The test is classed as functional.
Conditions: not given
Background: Formazan colour is commonly taken as a measure of viable cells.
Turning to `O=C1C=C[C@@]2(C=C1Cl)OC[C@@H](c1ccc(I)cc1)O2` (mixture of isomers), the “Ratio IC50” value is 15.

The next test deals with HeLa. The test can be described thus: Cytotoxicity against human HeLa cells assessed as cell survival after 48 hrs by WST-8 method. The test is classed as functional, cell-based. The following applies: Homo sapiens, HeLa, 48 h. In a few lines:
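HeLa cells grown in DMEM with 10% FBS, penicillin and streptomycin at 37 °C, 5% CO2. Cells seeded at 1.0 × 10³ per well and left overnight, then exposed for 48 h to compounds in DMSO at various concentrations, with DMSO as negative control. WST-8 added for 1 h at 37 °C; formazan read at 450 nm. IC50 taken as concentration giving 50% cell survival.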
As to `O=C1C=CC2(C=C1)OCC(c1ccc(-c3cnc4ccccc4c3)cc1)O2` (racemic), the IC50 was 790 nM.

On to `O=C1C=CC2(C=C1Cl)OCC(c1ccc(Cl)cc1)O2` (racemic; form 2), for which the IC50 amounted to 2700 nM.

For `O=C1C=C[C@@]2(C=C1Cl)OC[C@@H](c1ccc(-c3ccncc3)cc1)O2` (racemic), the concentration for half-maximal inhibition (IC50) came to 2300 nM.

Regarding `O=C1C=CC2(C=C1)OCC(c1ccc(-c3cccnc3)cc1)O2` (racemic), the IC50 came out at 1500 nM.

Turning to `O=C1C=CC2(C=C1)OCC(c1cccc(-c3cccc(F)c3)c1)O2` (racemic), the IC50 came to 1600 nM.

Take `CCCOC(=O)c1ccc(-c2ccc(C3COC4(C=CC(=O)C=C4)O3)cc2)cc1` (racemic): the IC50 worked out at 820 nM.

As for `COC(=O)c1cc(-c2ccc(C3COC4(C=CC(=O)C=C4)O3)cc2)ccc1F` (racemic), the IC50 was 1800 nM.

On to `CN(C)c1ccc(-c2ccc(C3COC4(C=CC(=O)C=C4)O3)cc2)cc1` (racemic), for which the IC50 came out at 3500 nM.

For the molecule `O=C1C=CC2(C=C1)OCC(c1cccc(-c3cnccc3Cl)c1)O2` (racemic), the IC50 amounted to 1700 nM.

`O=C1C=CC2(C=C1)OCC(c1ccc(-c3ccsc3)cc1)O2` (racemic): the IC50 is 2500 nM.

With `O=C1C=CC2(C=C1)OCC(c1cccc(-c3ccco3)c1)O2` (racemic), the IC50 worked out at 3200 nM.

Consider `O=C1C=CC2(C=C1)OCC(c1cccc(-c3cccc(Cl)c3)c1)O2` (racemic), for which the IC50 stood at 1800 nM.

On to `O=C1C=CC2(C=C1)OCC(c1ccc(-c3ccccc3OCc3ccccc3)cc1)O2` (racemic), for which the IC50 is 960 nM.

Consider `O=C1C=CC2(C=C1)OCC(c1cccc(-c3ccccc3)c1)O2` (racemic), for which the IC50 was 1400 nM.

Consider `O=C1C=C[C@]2(C=C1Cl)OC[C@@H](c1ccc(I)cc1)O2` (relative stereo), for which the IC50 was found to be 2400 nM.

With `O=C1C=CC2(C=C1)OCC(c1cccc(-c3ccc(F)cc3)c1)O2` (racemic), the 50% inhibitory concentration (IC50) amounted to 670 nM.

Regarding `O=C1C=CC2(C=C1)OCC(c1ccc(-c3cncnc3)cc1)O2` (racemic), the IC50 came out at 3200 nM.

Consider `O=C1C=CC2(C=C1)OCC(c1ccc(I)cc1)O2` (racemic), for which the IC50 was 1100 nM.

On to `O=C1C=C[C@@]2(C=C1Cl)OC[C@@H](c1ccc(-c3cccnc3)cc1)O2` (racemic), for which the IC50 amounted to 9400 nM.

On to `O=C1C=CC2(C=C1)OCC(c1cccc(-c3cccc4ccccc34)c1)O2` (racemic), for which the half-maximal inhibitory concentration (IC50) turned out to be 1300 nM.

As to `O=C1C=CC2(C=C1)OCC(c1cccc(-c3ccc(Cl)cc3)c1)O2` (racemic), the IC50 came to 850 nM.

On to `O=C1C=CC2(C=C1Cl)OCC(c1cccc(I)c1)O2` (racemic; form 2), for which the half-maximal inhibitory concentration (IC50) was determined as 1600 nM.

Take `O=C1C=CC2(C=C1)OCC(c1ccc(-c3cnccc3Cl)cc1)O2` (racemic): the IC50 was found to be 1300 nM.

Take `COC(=O)c1cccc(-c2ccc(C3COC4(C=CC(=O)C=C4)O3)cc2)c1` (racemic): the IC50 was determined as 1500 nM.

In the case of `O=C1C=C[C@@]2(C=C1Cl)OC[C@@H](c1ccc(-c3cncnc3)cc1)O2` (racemic), the IC50 is 4600 nM.

Regarding `O=C1C=CC2(C=C1)OCC(c1ccc(-c3ccoc3)cc1)O2` (racemic), the IC50 turned out to be 2500 nM.

On to `O=C1C=CC2(C=C1)OCC(c1ccc(Br)cc1)O2` (racemic), for which the IC50 turned out to be 2400 nM.

As for `O=C1C=CC2(C=C1)OCC(c1ccc(-c3cccc(C(=O)O)c3)cc1)O2` (racemic), the IC50 amounted to 3100 nM.

For the molecule `O=C1C=CC2(C=C1)OCC(c1ccc(-c3cccc(C(F)(F)F)c3)cc1)O2` (racemic), the IC50 worked out at 800 nM.

Regarding `O=C1C=CC(=O)C12C(O)C=CC21Oc2cccc3cccc(c23)O1` (configuration not stated), the IC50 is 2200 nM.

As to `CS(=O)(=O)c1ccc(-c2ccc(C3COC4(C=CC(=O)C=C4)O3)cc2)cc1` (racemic), the IC50 was determined as 1700 nM.

Turning to `O=C1C=C[C@@]2(C=C1Cl)OC[C@@H](c1ccc(-c3cnc4ccccc4c3)cc1)O2` (racemic), the IC50 was determined as 2700 nM.

As to `CC(=O)Nc1ccc(-c2cccc(C3COC4(C=CC(=O)C=C4)O3)c2)cc1` (racemic), the IC50 came out at 880 nM.

With `CS(=O)(=O)c1ccc(-c2cccc(C3COC4(C=CC(=O)C=C4)O3)c2)cc1` (racemic), the IC50 amounted to 790 nM.

Turning to `O=C1C=CC2(C=C1)OCC(c1cccc(-c3cnc4ccccc4c3)c1)O2` (racemic), the IC50 was 2400 nM.

As for `CC(=O)Nc1ccc(-c2ccc(C3COC4(C=CC(=O)C=C4)O3)cc2)cc1` (racemic), the IC50 is 900 nM.

Consider `O=C1C=CC2(C=C1Cl)OCC(c1cccc(Br)c1)O2` (stereo in doubt), for which the IC50 was 610 nM.

For the molecule `O=C1C=CC2(C=C1)OCC(c1ccc(-c3ccncc3)cc1)O2` (racemic), the IC50 worked out at 4500 nM.

Take `O=C1C=C[C@@]2(C=C1Cl)OC[C@@H](c1ccc(I)cc1)O2` (mixture of isomers): the IC50 amounted to 140 nM.

`O=C1C=CC2(C=C1)OCC(c1cccc(-c3ccc4ccccc4c3)c1)O2` (racemic): the IC50 amounted to 1300 nM.

For `O=C1C=CC2(C=C1)OCC(c1cccc(-c3ccsc3)c1)O2` (racemic), the IC50 was determined as 910 nM.

Turning to `O=C1C=CC2(C=C1)OCC(c1ccc(-c3cccc(Cl)c3)cc1)O2` (racemic), the concentration for half-maximal inhibition (IC50) was found to be 1400 nM.

With `COC(=O)c1ccc(-c2ccc(C3COC4(C=CC(=O)C=C4)O3)cc2)cc1` (racemic), the half-inhibitory concentration (IC50) was 2600 nM.

With `O=C1C=CC2(C=C1)OCC(c1ccc(-c3ccc(C(=O)O)cc3)cc1)O2` (racemic), the IC50 turned out to be 1700 nM.

In the case of `CCCOC(=O)c1cccc(-c2ccc(C3COC4(C=CC(=O)C=C4)O3)cc2)c1` (racemic), the IC50 is 800 nM.

As for `O=C1C=CC2(C=C1)OCC(c1cccc(I)c1)O2` (racemic), the IC50 stood at 1600 nM.

The test is the same for the next values; noted with them: hela.
As to `O=C1C=CC2(C=C1Cl)OCC(c1ccc(Cl)cc1)O2` (racemic; form 1), the IC50 turned out to be 2900 nM.

In the case of `O=C1C=CC2(C=C1Cl)OCC(c1cccc(Br)c1)O2` (racemic), the IC50 worked out at 640 nM.

With `O=C1C=CC2(C=C1Cl)OCC(c1cccc(I)c1)O2` (racemic; form 1), the IC50 was determined as 1500 nM.

As for `O=C1C=CC2(C=C1Cl)OCC(c1ccc(Br)cc1)O2` (stereo in doubt), the IC50 came out at 2100 nM.

As to `O=C1C=CC2(C=C1Cl)OCC(c1ccc(Br)cc1)O2` (mixture of isomers), the IC50 was found to be 4500 nM.

For orientation: IC50 means the concentration at which inhibition is half-maximal.
